Experimental data: ChEMBL document CHEMBL1129501 (J Med Chem, 1996)

How the values were obtained:
[1] = target: T1, Phosphodiesterase 1 (Homo sapiens, UniProt P54750+Q01064+Q14123); experiment: Inhibitory activity against calmodulin-dependent Phosphodiesterase was reported.; assay type: protein assay, Canis lupus familiaris
Procedure, shortened: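 Calmodulin-dependent cAMP phosphodiesterase, 8-[3H]-cAMP substrate. Tritiated AMP converted to adenosine with snake venom 5'-nucleotidase. Nucleosides separated from substrate on Dowex anion exchanger, eluted with 3 mM acetic acid. Basal calmodulin-independent activity measured with 1 mM EGTA. Compounds in DMSO at several concentrations. IC50 against calmodulin-dependent activity, mean of triplicates ± standard error.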

[2] = target: Estrogen receptor (Rattus norvegicus) (UniProt P06211+Q62986)
[3] = target: T1, Phosphodiesterase 1; experiment: Antagonistic potency against calmodulin-dependent cyclic AMP phosphodiesterase relative to Idoxifene; assay type: functional; details: Canis lupus familiaris
[4] = target: T1, Phosphodiesterase 1; experiment: Antagonistic potency against calmodulin-dependent cyclic AMP phosphodiesterase relative to 4-Iodotamoxifen; assay type: functional; details: Canis lupus familiaris

Row | Structure (SMILES) | IC50 [1] [µM] | Binding affinity [2] | Relative potency [3] | Relative potency [4]
1 | CC/C(=C(\c1ccc(I)cc1)c1ccc(OCCCN2CCCC2)cc1)c1ccccc1 | 1.1 | 23 | 1.4 | 
2 | CC/C(=C(\c1ccc(I)cc1)c1ccc(OCCCCN2CCCC2)cc1)c1ccccc1 | 1 | 9 | 1.5 | 
3 | CC/C(=C(\c1ccc(I)cc1)c1ccc(OCCCCCCCCN(C)C)cc1)c1ccccc1 | 0.3 | 2 |  | 7.7
4 | CC/C(=C(\c1ccc(I)cc1)c1ccc(OCCCCCCCCN2CCCC2)cc1)c1ccccc1 | 0.2 | 3.5 | 7.5 | 
5 | CC/C(=C(\c1ccc(I)cc1)c1ccc(OCCCCCN2CCCC2)cc1)c1ccccc1 | 0.8 | 8 | 1.9 | 
6 | CC/C(=C(\c1ccc(I)cc1)c1ccc(OCCCCCCN(C)C)cc1)c1ccccc1 | 0.4 | 8 |  | 5.8
7 | CC/C(=C(\c1ccc(I)cc1)c1ccc(OCCCCCCCN2CCCC2)cc1)c1ccccc1 | 0.2 | 3 | 7.5 | 
8 | CC/C(=C(\c1ccc(I)cc1)c1ccc(OCCCCN(C)C)cc1)c1ccccc1 | 2.2 | 25 |  | 1.1
9 | CC/C(=C(\c1ccc(I)cc1)c1ccc(OCCCN(C)C)cc1)c1ccccc1 | 2 | 8 |  | 1.2
10 | CC/C(=C(\c1ccc(I)cc1)c1ccc(OCCCCCCCCCN2CCCC2)cc1)c1ccccc1 | 0.2 | 1.5 | 7.5 | 
11 | CC/C(=C(\c1ccc(I)cc1)c1ccc(OCCCCCCCCCCN(C)C)cc1)c1ccccc1 | 1.2 | 0.4 |  | 1.9
12 | CC/C(=C(\c1ccc(I)cc1)c1ccc(OCCCCCCCCCCN2CCCC2)cc1)c1ccccc1 | 1.6 | 0.4 | 0.9 | 
13 | CC/C(=C(\c1ccc(I)cc1)c1ccc(OCCCCCN(C)C)cc1)c1ccccc1 | 0.6 | 6 |  | 3.8
14 | CC/C(=C(\c1ccc(I)cc1)c1ccc(OCCN2CCCC2)cc1)c1ccccc1 [IDOXIFENE] | 1.5 |  |  | 
15 | CC/C(=C(\c1ccc(I)cc1)c1ccc(OCCN(C)C)cc1)c1ccccc1 | 2.3 | 8 |  | 1
16 | CC/C(=C(\c1ccc(I)cc1)c1ccc(OCCCCCCN2CCCC2)cc1)c1ccccc1 | 0.5 | 4 | 3 | 
